Data reported in ChEMBL document CHEMBL1143345, “Towards Gram-negative antivirulence drugs: new inhibitors of HldE kinase” (Bioorg Med Chem, 2009).
Calls of active or inactive are those of the source. The calls are words filed in the database; no cut-off is given here.

T1: Ribokinase (Escherichia coli K-12, UniProt P0A9J6)
T1 sequence (P0A9J6 whole entry): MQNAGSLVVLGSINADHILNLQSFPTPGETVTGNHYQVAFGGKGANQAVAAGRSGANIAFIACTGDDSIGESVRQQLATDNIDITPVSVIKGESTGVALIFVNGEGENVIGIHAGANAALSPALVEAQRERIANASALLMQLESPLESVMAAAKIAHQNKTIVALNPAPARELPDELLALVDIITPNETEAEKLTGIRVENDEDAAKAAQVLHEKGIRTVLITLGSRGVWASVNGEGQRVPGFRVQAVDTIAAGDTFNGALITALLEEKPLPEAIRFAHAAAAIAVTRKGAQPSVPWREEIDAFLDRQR

B1: Ribokinase (Escherichia coli K-12), P0A9J6 (protein)
chain: MQNAGSLVVLGSINADHILNLQSFPTPGETVTGNHYQVAFGGKGANQAVAAGRSGANIAFIACTGDDSIGESVRQQLATDNIDITPVSVIKGESTGVALIFVNGEGENVIGIHAGANAALSPALVEAQRERIANASALLMQLESPLESVMAAAKIAHQNKTIVALNPAPARELPDELLALVDIITPNETEAEKLTGIRVENDEDAAKAAQVLHEKGIRTVLITLGSRGVWASVNGEGQRVPGFRVQAVDTIAAGDTFNGALITALLEEKPLPEAIRFAHAAAAIAVTRKGAQPSVPWREEIDAFLDRQR

Key:
[1] = Inhibition of Escherichia coli O18:K1 C7 HldE by luminescent assay
Summary of the method: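 His-tagged E. coli O18:K1 C7 HldE (3 nM) pre-incubated 30 min at room temperature with inhibitor (≤5% DMSO). Then H-7-P 0.2 uM and ATP 0.2 uM added for 40 min in pH 7.5 Hepes, 1 mM MnCl2, 25 mM KCl, 0.012% Triton X-100, 1 mM DTT. ATP depletion read by luciferase luminescence; IC50 from 6–10 concentrations, means of three experiments.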

[2] = Inhibition of Neisseria meningitidis 2C43 HldA by luminescent assay
Summary of the method: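 His-tagged N. meningitidis 2C43 HldA (20 nM) pre-incubated 30 min at room temperature with inhibitor, then H-7-P 0.2 uM and ATP 0.2 uM added for 40 min. Buffer pH 7.5 Hepes, 1 mM MnCl2, 25 mM KCl, 0.012% Triton X-100, 1 mM DTT. Residual ATP measured by luciferase/luciferin luminescence; IC50 fitted from 6–10 concentrations.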

Ribokinase = target: T1, Ribokinase; experiment: Inhibition of Escherichia coli K12 MG1655 ribokinase by luminescent assay
Summary of the method: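 His-tagged E. coli K12 MG1655 ribokinase (0.6 nM) in pH 7.5 Hepes buffer with 1 mM MnCl2, 25 mM KCl, 0.012% Triton X-100, 1 mM DTT. Inhibitor pre-incubated 30 min at room temperature, then D-ribose 3 uM and ATP 3 uM added for 40 min. Remaining ATP detected by luciferase/luciferin luminescence; IC50 fitted from 6–10 concentrations.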

Escherichia coli [3] = experiment: Activity of Escherichia coli O18:K1 C7 HldE in presence of 1.8 uM D-glycero-D-manno-heptose-7-phosphate
Summary of the method: (§1)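 His-tagged HldE, Ni-NTA purified, steady-state kinetics with ATP varied at fixed H-7-P. Conditions are pH 7.5 with 1 mM MnCl2, 25 mM KCl and 5% DMSO in Hepes/Triton X-100/DTT buffer. ADP is detected by a pyruvate kinase/lactate dehydrogenase coupled system, reading NADH fluorescence kinetically (ex 360, em 520 nm). Values ± SD.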

Escherichia coli [4] = experiment: Activity of Escherichia coli O18:K1 C7 HldE in presence of 0.2 uM D-glycero-D-manno-heptose-7-phosphate; summary of the method: as §1
Neisseria meningitidis = experiment: Activity of Neisseria meningitidis 2C43 HldA in presence of 0.2 uM D-glycero-D-manno-heptose-7-phosphate
Summary of the method: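 His-tagged HldA, Ni-NTA purified, at 20 nM with 0.2 µM H-7-P and ATP. Buffer is 50 mM Hepes pH 7.5, 1 mM MnCl2, 25 mM KCl, 0.012% Triton X-100 and 1 mM DTT. Reaction runs 40 min at room temperature. ATP depletion is read by luciferase/D-luciferin luminescence.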

Escherichia coli [5] = experiment: Inhibition of Escherichia coli O18:K1 C7 HldE in presence of D-glycero-D-manno-heptose-7-phosphate by luminescent assay
Escherichia coli [6] = experiment: Inhibition of Escherichia coli O18:K1 C7 HldE in presence of Triton-X100 by luminescent assay
[7] = Inhibition of Escherichia coli O18:K1 C7 HldE by fluorescent assay
Summary of the method: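 Coupled fluorescent HldE-kinase assay: His-tagged E. coli O18:K1 C7 HldE (66 pM), 30 min inhibitor pre-incubation at room temperature, then H-7-P 1 uM, ATP 50 uM with PK/PEP/LDH/NADH. pH 7.5 Hepes, 1 mM MnCl2, 25 mM KCl, 0.012% Triton X-100, 1 mM DTT. NADH fluorescence read kinetically; Ki derived, substrate levels varied for competition.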

Escherichia coli [8] = experiment: Activity of Escherichia coli O18:K1 C7 HldE in presence of 0.3 uM ATP
Summary of the method: (§2)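 His-tagged E. coli O18:K1 C7 HldE kinase steady-state kinetics, pH 7.5 with 1 mM MnCl2, 25 mM KCl, 5% DMSO. H-7-P Km measured at fixed ATP 50 uM or 0.3 uM; ADP formation followed by PK/LDH-coupled NADH fluorescence (ex 360, em 520 nm), read kinetically; values ± SD.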

Escherichia coli [9] = experiment: Activity of Escherichia coli O18:K1 C7 HldE in presence of 50 uM ATP; summary of the method: as §2
[10] = compound: Nc1ncnc2c1ncn2[C@@H]1O[C@H](COP(=O)(O)OP(=O)(O)OP(=O)(O)O)[C@@H](O)[C@H]1O; experiment: Activity of Escherichia coli K12 MG1655 ribokinase in presence of 3 uM D-ribose; conditions: Escherichia coli K-12
Summary of the method: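 His-tagged ribokinase, Ni-NTA purified, at 0.6 nM with 3 µM D-ribose and ATP. Buffer is 50 mM Hepes pH 7.5, 1 mM MnCl2, 25 mM KCl, 0.012% Triton X-100 and 1 mM DTT. Reaction runs 40 min at room temperature. ATP depletion is read by luciferase/D-luciferin luminescence. Values ± SD.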

Row | Molecule | IC50 [1] | also measured
1 | Cc1oc(-c2ccccc2)nc1C(=O)N(CC(=O)O)Cc1ccccc1 | > 300 µM | 
2 | COc1cccc(-c2nc(C(=O)N(CC(=O)O)Cc3ccccn3)c(C)o2)c1 | 15 µM | IC50 [2]: > 300 µM; IC50 (Ribokinase): > 300 µM
3 | COc1cccc(-c2nc(C)c(C(=O)N(CC(=O)O)Cc3ccccn3)o2)c1 | 17 µM | 
4 | Cc1nc(-c2ccc3[nH]ccc3c2)sc1C(=O)N(CC(=O)O)Cc1nc2ccccc2s1 | 0.33 µM | IC50 [2]: 8.5 µM; IC50 (Ribokinase): > 100 µM
5 | Cc1oc(-c2ccc(C(F)(F)F)cc2)nc1C(=O)N(CC(=O)O)Cc1ccccn1 | 142 µM | 
6 | COc1ccc(-c2nc(C(=O)N(CC(=O)O)Cc3ccccn3)c(C)o2)cc1 | 75 µM | 
7 | Cc1nc(-c2ccccc2)sc1C(=O)N(CC(=O)O)Cc1ccccn1 | 52 µM | 
8 | CC(=O)c1cccc(-c2nc(C)c(C(=O)N(CC(=O)O)Cc3ccccn3)s2)c1 | 216 µM | 
9 | Cc1oc(-c2cccc(NC(=O)C3CC3)c2)nc1C(=O)N(CC(=O)O)Cc1ccccn1 | 14 µM | 
10 | Cc1oc(-c2cccc([N+](=O)[O-])c2)nc1C(=O)N(CC(=O)O)Cc1ccccn1 | 5.8 µM | IC50 [2]: > 300 µM; IC50 (Ribokinase): > 300 µM
11 | Nc1ncnc2c1ncn2[C@@H]1O[C@H](COP(=O)(O)OP(=O)(O)OP(=O)(O)O)[C@@H](O)[C@H]1O |  | Km (Escherichia coli [3]): 147 µM; Km (Escherichia coli [4]): > 0.8 µM; Km (Neisseria meningitidis): > 0.4 µM
12 | Cc1nc(-c2cccc([N+](=O)[O-])c2)sc1C(=O)N(CC(=O)O)Cc1nc2ccccc2s1 | 0.5 µM | IC50 [2]: 75 µM; IC50 (Ribokinase): > 300 µM
13 | Cc1oc(-c2ccccc2)nc1C(=O)N(CC(=O)O)Cc1ccco1 | > 300 µM | 
14 | Cc1oc(-c2ccc([N+](=O)[O-])cc2)nc1C(=O)N(CC(=O)O)Cc1ccccn1 | 151 µM | 
15 | O=C(O)CN(Cc1ccccn1)C(=O)c1ccc(-c2ccccc2)cc1 | > 300 µM | 
16 | Cc1oc(-c2ccccc2)cc1C(=O)N(CC(=O)O)Cc1ccccn1 | 42 µM | 
17 | CC(=O)Nc1cccc(-c2nc(C(=O)N(CC(=O)O)Cc3ccccn3)c(C)o2)c1 | 28 µM | 
18 | Cc1oc(-c2ccc(N)cc2)nc1C(=O)N(CC(=O)O)Cc1ccccn1 | 22 µM | 
19 | Cc1nc(-c2ccc3ccccc3c2)sc1C(=O)N(CC(=O)O)Cc1nc2ccccc2s1 | 0.48 µM | IC50 [2]: 12 µM; IC50 (Ribokinase): > 33 µM
20 | Cc1onc(-c2ccccc2)c1C(=O)N(CC(=O)O)Cc1ccccn1 | > 300 µM | 
21 | Cc1nc(-c2ccc(N)c([N+](=O)[O-])c2)sc1C(=O)N(CC(=O)O)Cc1ccccn1 | 13 µM | 
22 | Cc1nc(-c2ccccc2)oc1C(=O)N(CC(=O)O)Cc1ccccc1N | > 300 µM | 
23 | COc1cc(-c2nc(C)c(C(=O)N(CC(=O)O)Cc3nc4ccccc4s3)s2)ccc1N | 0.26 µM | 

Row | Molecule | IC50 [1] | also measured
24 | Cc1oc(-c2ccccc2)nc1C(=O)N(CC(=O)O)Cc1ccncc1 | > 300 µM | 
25 | COc1cccc(-c2nc(C(=O)N(CC(=O)O)Cc3ccc4ccccc4n3)c(C)o2)c1 | 12 µM | 
26 | Cc1oc(-c2cccc(C(F)(F)F)c2)nc1C(=O)N(CC(=O)O)Cc1ccccn1 | 35 µM | 
27 | Cc1oc(-c2ccccc2)nc1C(=O)N(CC(=O)O)Cc1ccccn1 | 51 µM | 
28 | Cc1oc(-c2cccc(N)c2)nc1C(=O)N(CC(=O)O)Cc1ccccn1 | 153 µM | 
29 | Cn1nc(-c2ccccc2)cc1C(=O)N(CC(=O)O)Cc1ccccn1 | 57 µM | 
30 | Cc1oc(-c2cccc(N3CCOCC3)c2)nc1C(=O)N(CC(=O)O)Cc1ccccn1 | 70 µM | 
31 | Cc1nc(-c2ccccc2)oc1C(=O)N(CC(=O)O)Cc1ccccn1 | 69 µM | Activity (Escherichia coli [5]): Active; Activity (Escherichia coli [6]): Active; Ki [7]: 38 µM
32 | Cc1oc(-c2ccccc2[N+](=O)[O-])nc1C(=O)N(CC(=O)O)Cc1ccccn1 | 141 µM | 
33 | COc1cccc(-c2nc(C)c(C(=O)N(CC(=O)O)Cc3nc4ccccc4s3)s2)c1 | 0.42 µM | 
34 | Cc1nc(-c2cccc(S(C)(=O)=O)c2)sc1C(=O)N(CC(=O)O)Cc1nc2ccccc2s1 | 75 µM | 
35 | Cc1oc(-c2ccccc2)nc1C(=O)N(CC(=O)O)Cc1nccs1 | 110 µM | 
36 | O=P(O)(O)OC[C@@H](O)[C@H]1OC(O)[C@@H](O)[C@@H](O)[C@@H]1O (stereo partly drawn) |  | Km (Escherichia coli [8]): 0.23 µM; Km (Escherichia coli [9]): 0.6 µM
37 | COc1cccc(-c2nc(C)c(C(=O)N(CC(=O)O)Cc3nc4ccccc4s3)o2)c1 | 0.27 µM | IC50 [2]: 6 µM; IC50 (Ribokinase): > 300 µM
38 | Cc1oc(-c2ccccc2)nc1C(=O)N(CC(=O)O)Cc1cccnc1 | > 300 µM | 
39 | Cc1oc(-c2ccc(Br)cc2)nc1C(=O)N(CC(=O)O)Cc1ccccn1 | 27 µM | 
40 | Cc1oc(-c2ccccc2N)nc1C(=O)N(CC(=O)O)Cc1ccccn1 | 31 µM | 
41 | Cc1oc(-c2ccccc2Br)nc1C(=O)N(CC(=O)O)Cc1ccccn1 | 44 µM | 
42 | O=C(O)CN(Cc1ccccn1)C(=O)c1ccc(-c2ccccc2)o1 | 100 µM | 
43 | Cc1oc(-c2cccc(-c3ccn[nH]3)c2)nc1C(=O)N(CC(=O)O)Cc1nc2ccccc2s1 | 0.11 µM | 
44 | Cc1oc(-c2cccc(Br)c2)nc1C(=O)N(CC(=O)O)Cc1ccccn1 | 10 µM | 
45 | B1 |  | Km [10]: 18 µM
